Activity calls are given as the source filed them. The rule behind the calls is not given here.
Assays:
[1] = test system: MDA-MB-435; experiment: Cytotoxicity against human MDA-MB-435 cells assessed as growth inhibition after 48 hrs by SRB assay; type: functional, cell-based; details: MDA-MB-435, 48 h
[2] = Induction of microtubule depolymerization in rat A10 cells after 18 hrs by indirect immunofluorescence assay; type: cell-based
Outline: (§1)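 A-10 cells were exposed to vehicle or compound for 18 h, fixed, and microtubules were visualized by indirect immunofluorescence. EC50 is the concentration causing about 50% microtubule loss, from at least three independent experiments.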

[3] = test system: A10; experiment: Induction of microtubule depolymerization in rat A10 cells up to 40 uM after 18 hrs by indirect immunofluorescence assay; type: cell-based; outline: as §1
[4] = test system: A10; experiment: Induction of microtubule depolymerization in rat A10 cells up to 10 uM after 18 hrs by indirect immunofluorescence assay; type: cell-based; outline: as §1
[5] = molecular target: Tubulin (Sus scrofa) (UniProt P02554+P02550); experiment: Displacement of [3H]-colchicine from pig brain tubulin at 1 uM after 10 mins by scintillation counting analysis relative to control
Sequence of Tubulin (Sus scrofa) (P02550 whole entry, looked up): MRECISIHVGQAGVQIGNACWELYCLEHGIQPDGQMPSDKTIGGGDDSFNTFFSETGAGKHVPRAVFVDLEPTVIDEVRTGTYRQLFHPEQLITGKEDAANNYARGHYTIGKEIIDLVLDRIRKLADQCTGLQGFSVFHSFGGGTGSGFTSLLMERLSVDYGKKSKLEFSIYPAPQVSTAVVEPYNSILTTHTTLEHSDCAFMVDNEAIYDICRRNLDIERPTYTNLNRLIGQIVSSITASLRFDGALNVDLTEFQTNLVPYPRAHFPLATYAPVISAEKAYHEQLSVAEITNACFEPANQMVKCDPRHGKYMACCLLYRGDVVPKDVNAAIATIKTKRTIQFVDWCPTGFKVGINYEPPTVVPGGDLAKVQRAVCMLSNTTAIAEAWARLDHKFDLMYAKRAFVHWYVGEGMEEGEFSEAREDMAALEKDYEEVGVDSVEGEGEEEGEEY
Sequence of Tubulin (Sus scrofa) (P02554 whole entry, looked up): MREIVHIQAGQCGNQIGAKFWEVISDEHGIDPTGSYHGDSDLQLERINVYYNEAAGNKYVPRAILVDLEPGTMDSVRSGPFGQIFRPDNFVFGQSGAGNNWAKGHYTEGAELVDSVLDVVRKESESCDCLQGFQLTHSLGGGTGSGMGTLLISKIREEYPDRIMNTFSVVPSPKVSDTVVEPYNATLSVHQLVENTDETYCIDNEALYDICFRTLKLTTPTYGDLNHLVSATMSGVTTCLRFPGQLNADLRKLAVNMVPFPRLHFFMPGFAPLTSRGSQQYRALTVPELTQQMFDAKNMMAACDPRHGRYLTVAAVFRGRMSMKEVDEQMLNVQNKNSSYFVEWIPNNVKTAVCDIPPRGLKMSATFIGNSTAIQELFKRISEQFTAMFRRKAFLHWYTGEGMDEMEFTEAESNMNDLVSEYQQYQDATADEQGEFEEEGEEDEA

Q: Which results are given for `Cc1nc2c(c(N(C)c3cccc(Br)c3)n1)CC(C)C2` (racemic)?
A: IC50 [1]: 1500 nM; EC50 [2]: 15000 nM

Q: What does the source list for `Cc1nc2c(c(N(C)c3ccc(Cl)cc3)n1)CC(C)C2` (racemic)?
A: IC50 [1]: 2300 nM; Activity [3]: inactive

Q: For `Cc1ccc(N(C)c2nc(C)nc3c2CCC3)cc1`, which IC50 [1] is on record?
A: The IC50 was 360 nM.

Q: And the EC50 [2]?
A: The EC50 was 10500 nM.

Q: Which IC50 [1] does the source give for `COc1ccc(N(C)c2nc(C)nc3c2C(C)CC3)cc1` (racemic) here?
A: The IC50 was 18.8 nM.

Q: And the EC50 [2]?
A: The EC50 was 47 nM.

Q: What does the source list for `COc1ccc(N(C)c2ncnc3c2CCC3)cc1`?
A: IC50 [1]: 43 nM; EC50 [2]: 655 nM

Q: Which IC50 [1] does the source give for `C=CC1Cc2nc(C)nc(N(C)c3ccc(OC)cc3)c2C1` (racemic) here?
A: Its IC50 is 73.2 nM.

Q: And the EC50 [2]?
A: The EC50 was 140 nM.

Q: For `CCOc1ccc(N(C)c2nc(N)nc3c2CCC3)cc1`, which IC50 [1] is on record?
A: The IC50 was 20.3 nM.

Q: What about the EC50 [2] of the same compound?
A: Its EC50 is 148 nM.

Q: Which results are given for `CCOc1ccc(N(C)c2ncnc3c2CCC3)cc1`?
A: IC50 [1]: 48.7 nM; EC50 [2]: 730 nM

Q: For `CSc1ccc(N(C)c2ncnc3c2CCC3)cc1`, which IC50 [1] is on record?
A: Its IC50 is 42.8 nM.

Q: What about the EC50 [2] of the same compound?
A: Its EC50 is 675 nM.

Q: Which IC50 [1] does the source give for `COc1ccccc1N(C)c1nc(N)nc2c1CCC2` here?
A: Its IC50 is greater than 1000 nM.

Q: And the Activity [4]?
A: The Activity was “inactive”.

Q: For `COc1ccc(N(C)c2nc(N)nc3c2CC(C)C3)cc1` (racemic), which IC50 [1] is on record?
A: The IC50 was 29.9 nM.

Q: And the EC50 [2]?
A: The EC50 was 143 nM.

Q: Which Activity [4] does the source give for `Cc1ccc(N(C)c2ncnc3c2CCC3)cc1` here?
A: Its Activity is “inactive”.

Q: What does the source list for `CCOc1ccc(N(C)c2nc(C)nc3c2CCC3)cc1`?
A: IC50 [1]: 15.1 nM; EC50 [2]: 64 nM

Q: For `COc1ccc(Nc2nc(N)nc3c2CC(C)C3)cc1` (racemic), which IC50 [1] is on record?
A: The IC50 was greater than 10000 nM.

Q: And the Activity [3]?
A: The Activity was “inactive”.

Q: Which IC50 [1] does the source give for `COc1cccc(N(C)c2nc(N)nc3c2CCC3)c1` here?
A: The IC50 was greater than 1000 nM.

Q: What about the Activity [4] of the same compound?
A: Its Activity is “inactive”.

Q: With `COc1ccc(N(C)c2nc(N)nc3c2CCC3)cc1` as the compound, how does the IC50 [1] read?
A: Its IC50 is 16.7 nM.

Q: And the EC50 [2]?
A: The EC50 was 110 nM.

Q: With `COc1ccc(/C=C\c2cc(OC)c(OC)c(OC)c2)cc1O` [COMBRETASTATIN A4] as the compound, how does the inhibition [5] read?
A: The inhibition was 80%.

Q: What about the EC50 [2] of the same compound?
A: The EC50 was 7 nM.

Q: For `C=CC1Cc2nc(N)nc(N(C)c3ccc(OC)cc3)c2C1` (racemic), which IC50 [1] is on record?
A: The IC50 was 205 nM.

Q: And the EC50 [2]?
A: The EC50 was 899 nM.

Q: What does the source list for `CSc1ccc(N(C)c2nc(C)nc3c2CC(C)C3)cc1` (racemic)?
A: IC50 [1]: 15.6 nM; EC50 [2]: 64 nM

Q: Which Activity [4] does the source give for `CN(c1ccc(Cl)cc1)c1ncnc2c1CCC2` here?
A: Its Activity is “inactive”.

Source: ChEMBL document CHEMBL2424583, “Structure-activity relationship and in vitro and in vivo evaluation of the potent cytotoxic anti-microtubule agent N-(4-methoxyphenyl)-N,2,6-trimethyl-6,7-dihydro-5H-cyclopenta[d]pyrimidin-4-aminium chloride and its analogues as antitumor agents” (J Med Chem, 2013)
